In ChEMBL document CHEMBL1138056, “Potent benzimidazole sulfonamide protein tyrosine phosphatase 1B inhibitors containing the heterocyclic (S)-isothiazolidinone phosphotyrosine mimetic” (J Med Chem, 2006) one finds Papp, IC50 and Activity data, which are given here for 8 molecules.

The nature of data set [1]: Permeability across Caco-2 cell membrane. The data set is classed as ADME, cell-based. To be noted: human, read-out: permeability. In general terms: Caco-2 cells form a polarised layer with tight junctions and transporters.
The target in data set [2] is T1, Tyrosine-protein phosphatase non-receptor type 1 (Homo sapiens, UniProt P18031).
T1 sequence (P18031 whole entry): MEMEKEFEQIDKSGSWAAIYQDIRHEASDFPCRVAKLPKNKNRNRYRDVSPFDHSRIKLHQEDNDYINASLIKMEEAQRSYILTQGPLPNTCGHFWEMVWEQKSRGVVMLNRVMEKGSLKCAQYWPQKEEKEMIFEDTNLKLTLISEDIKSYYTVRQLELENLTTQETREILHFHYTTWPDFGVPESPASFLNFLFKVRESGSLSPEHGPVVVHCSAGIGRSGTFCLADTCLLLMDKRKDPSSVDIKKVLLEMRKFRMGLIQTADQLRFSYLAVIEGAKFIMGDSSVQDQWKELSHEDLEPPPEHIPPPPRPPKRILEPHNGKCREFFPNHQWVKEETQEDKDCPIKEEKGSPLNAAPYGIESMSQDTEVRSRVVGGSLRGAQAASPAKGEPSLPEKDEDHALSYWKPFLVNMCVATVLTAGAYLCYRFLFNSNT
In words: Inhibition of PTP1B by pNPP assay.

For data set [3], the target named is T2, Tyrosine-protein phosphatase non-receptor type 1 (Homo sapiens) (UniProt P18031).
T2 sequence (whole entry): T1 sequence (P18031 whole entry)
The experiment in a line: Increase in phosphorylation level of human insulin receptor transfected in HEK293 cells at 80 uM. In kind it is functional, cell-based. The procedure, abridged: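 HEK293-MSR cells cotransfected with full-length human PTP1B and insulin receptor plasmids, attached 24 h, then treated 16 h in serum-free DMEM (0.4% DMSO final). Lysed on ice; IR phosphorylated at Y1162/Y1163 measured by ELISA and normalized to total protein (BCA). Expressed as fold shift; averages of triplicates from the same day.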

Where only a bound is given, the exact number is not on record here.

In general, IC50 refers to the concentration that gives 50% inhibition. Higher therefore signals weaker potency. In the case of `Cc1cc(C[C@H](NS(=O)(=O)c2ccccc2C#N)c2nc3ccccc3[nH]2)ccc1[C@@H]1CC(=O)[N-]S1(=O)=O.[Na+]`, the Papp in data set [1] was under 0.1 ×10⁻⁶ cm/s. The molecule further showed an IC50 in data set [2] of 18 nM. The same molecule registered an Activity in data set [3] of 1.4.
For `O=C1CC(c2ccc(C[C@H](NS(=O)(=O)c3cccc(C(F)(F)F)c3)c3nc4cc(Cl)ccc4[nH]3)cc2F)S(=O)(=O)[N-]1.[Na+]` (some centres undefined), in data set [1], the Papp worked out at 0.3 ×10⁻⁶ cm/s. This molecule had an IC50 in data set [2] of 10 nM. The same molecule gave an Activity in data set [3] of 2.3.
Taken in the same sequence, the figures for `Cc1cc(C[C@H](NS(=O)(=O)c2ccc(Br)c(C(F)(F)F)c2)c2nc3ccccc3[nH]2)ccc1[C@@H]1CC(=O)[N-]S1(=O)=O.[Na+]` were under 0.1 ×10⁻⁶ cm/s, 16 nM and 2.
Taken in the same sequence, the figures for `O=C1C[C@@H](c2ccc(C[C@H](NS(=O)(=O)c3ccccc3)c3nc4ccccc4[nH]3)cc2Cl)S(=O)(=O)[N-]1.[Na+]` were under 0.1 ×10⁻⁶ cm/s, 50 nM and 1.
Regarding `Cc1cc(C[C@H](NS(=O)(=O)c2cccc(Cl)c2)c2nc3ccccc3[nH]2)ccc1[C@@H]1CC(=O)[N-]S1(=O)=O.[Na+]`, in data set [1], the Papp was 0.2 ×10⁻⁶ cm/s. In addition, in data set [2], the IC50 came out at 76 nM. The Activity in data set [3] is 1.9.
Turning to `O=C1CC(c2ccc(C[C@H](NS(=O)(=O)c3ccccc3)c3nc4ccccc4[nH]3)cc2F)S(=O)(=O)[N-]1.[Na+]` (some centres undefined), the Papp in data set [1] amounted to 0.2 ×10⁻⁶ cm/s. Besides, the IC50 in data set [2] was determined as 18 nM. The Activity in data set [3] is 1.6.
Turning to `O=C1CC(c2ccc(C[C@H](NS(=O)(=O)c3ccccc3)c3nc4ccccc4[nH]3)cc2Br)S(=O)(=O)[N-]1.[Na+]` (some centres undefined), the Papp in data set [1] was under 0.1 ×10⁻⁶ cm/s. Besides, the IC50 in data set [2] is 340 nM. In data set [3], this molecule returned an Activity of 0.7.
Taken in the same sequence, the figures for `O=C1C[C@@H](c2ccc(C[C@H](NS(=O)(=O)c3cccc(F)c3)c3nc4ccccc4[nH]3)cc2F)S(=O)(=O)[N-]1.[Na+]` were under 0.1 ×10⁻⁶ cm/s, 15 nM and 1.1.
